Measurements taken from ChEMBL document CHEMBL1125346, “Guanidinophenyl-substituted enol lactones as selective, mechanism-based inhibitors of trypsin-like serine proteases” (J Med Chem, 1992).

Columns and labels:
[1] = biological target: Prothrombin (Homo sapiens) (UniProt P00734); assay: Acylation rate constant against thrombin
Summary of the method: (§1)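 Competitive substrate assay: lactone (DMSO, final 10% v/v) and chromogenic substrate combined in buffer, enzyme added, absorbance followed to steady state. Turnover-corrected semilog plot gives kobs; I0 vs I0/kobs replot (eq 6) with separately determined Km yields Ki and ka. Where no burst was seen, Ki was estimated from Km(app) replots using 15-s initial velocities. Buffers and substrates as in incubation assay.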

[2] = biological target: Chymotrypsinogen A (Bos taurus) (UniProt P00766); assay: Time for which maximum percent inhibition persists was determined against alpha-chymotrypsin (17 nM); * =no enzyme activity was recovered over 2 h; format: functional
Summary of the method: (§2)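 Enzyme incubated with excess lactone added from DMSO stock (final 10% DMSO); aliquots over 2 h diluted into substrate: chymotrypsin Suc-AAPF-pNA 315 µM, pH 7.2, 410 nm; t-PA Spectrozyme t-PA 0.2 mM, Tris-imidazole pH 8.4, 405 nm; HNE MeO-Suc-AAPV-pNA 150 µM, pH 7.4, 410 nm; plasmin Ts-GPK-pNA 157.4 µM, pH 7.8, 404 nm; thrombin Ts-GPR-pNA 75 µM, pH 8.0, 408 nm; trypsin Z-VGR-pNA 155 µM, pH 7.2, 404 nm. Activity given relative to a no-lactone control. Some runs used a 10-min substrate-free delay after dilution. ∞ means no recovery over 2 h.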

[3] = biological target: T1, Serine protease 1 (Bos taurus) (UniProt P00760); assay: Time for which maximum percent inhibition persists was determined against trypsin (14.6 nM); format: functional
T1 sequence (whole entry): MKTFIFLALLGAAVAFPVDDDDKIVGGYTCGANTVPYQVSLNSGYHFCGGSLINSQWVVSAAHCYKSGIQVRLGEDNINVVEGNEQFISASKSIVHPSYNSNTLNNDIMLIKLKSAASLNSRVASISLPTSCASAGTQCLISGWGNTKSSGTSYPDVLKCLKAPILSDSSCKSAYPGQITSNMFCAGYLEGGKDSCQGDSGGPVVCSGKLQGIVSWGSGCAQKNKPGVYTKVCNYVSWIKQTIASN
Summary of the method: (§3)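 Trypsin was incubated with excess lactone added from DMSO stock (10% final DMSO). Aliquots taken over 2 h were diluted into Z-Val-Gly-Arg-pNA (155 μM) in 0.2 M phosphate, pH 7.2, and read at 404 nm. Activity came from the absorbance slope versus a no-lactone control. Reported are minutes to maximal inhibition and minutes it persisted; ∞ means no recovery within 2 h.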

[4] = biological target: Plasminogen (Homo sapiens) (UniProt P00747); assay: Substrate binding constant against plasmin; summary of the method: as §1
[5] = Ratio of initial inhibitor concentration to initial thrombin concentration
Summary of the method: (§4)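 Ratio I0/E0 of lactone to enzyme in the 2-h incubation assay; lactone added from DMSO stock to buffered enzyme (final 10% DMSO).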

[6] = biological target: Prothrombin (Homo sapiens) (UniProt P00734); assay: Time to reach maximum percent inhibition by the compound was determined against thrombin (1.93 nM); format: functional
Summary of the method: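 Thrombin was incubated with excess lactone (DMSO, 10% final). Aliquots over 2 h were diluted into Ts-Gly-Pro-Arg-pNA (75 μM) in 0.05 M phosphate, 0.01 M EDTA, 10 g/L PEG 8000, 10 mg/L aprotinin, pH 8.0, and read at 408 nm against a no-lactone control. Time to maximal inhibition was recorded.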

[7] = biological target: T2, Neutrophil elastase (Homo sapiens) (UniProt P08246); assay: Maximum percent inhibition persists was determined against human neutrophil elastase HNE 66 nM; summary of the method: as §2
T2 sequence (whole entry): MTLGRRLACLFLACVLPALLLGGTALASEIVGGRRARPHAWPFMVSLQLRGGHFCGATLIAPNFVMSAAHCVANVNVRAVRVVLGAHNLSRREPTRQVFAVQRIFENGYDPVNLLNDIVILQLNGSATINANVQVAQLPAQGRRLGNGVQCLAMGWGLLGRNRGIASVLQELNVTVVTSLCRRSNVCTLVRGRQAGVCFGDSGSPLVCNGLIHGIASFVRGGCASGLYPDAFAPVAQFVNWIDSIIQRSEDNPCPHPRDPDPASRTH

[8] = biological target: T1, Serine protease 1 (Bos taurus); assay: Time to reach maximum percent inhibition by the compound was determined against trypsin (14.6 nM); format: functional; summary of the method: as §3
[9] = biological target: Plasminogen (Homo sapiens) (UniProt P00747); assay: Second order rate constant against plasmin; summary of the method: as §1
[10] = biological target: T2, Neutrophil elastase (Homo sapiens); assay: Time for which maximum percent inhibition by the compound was determined against human neutrophil elastase HNE(66 nM); format: functional; summary of the method: as §2
[11] = biological target: T2, Neutrophil elastase (Homo sapiens); assay: Time for which maximum percent inhibition persists was determined against human neutrophil elastase HNE(66 nM); format: functional; summary of the method: as §2
[12] = biological target: Plasminogen (Homo sapiens) (UniProt P00747); assay: Acylation rate constant against plasmin; summary of the method: as §1
[13] = biological target: Prothrombin (Homo sapiens) (UniProt P00734); assay: Maximum percent inhibition by the compound was determined against thrombin (1.93 nM); summary of the method: as §2
[14] = biological target: Tissue-type plasminogen activator (Homo sapiens) (UniProt P00750); assay: Substrate binding constant against Tissue plasminogen activator; summary of the method: as §1
[15] = biological target: Prothrombin (Homo sapiens) (UniProt P00734); assay: Percent activity regained after N2H4 treatment for thrombin (1.93 nM); format: functional
[16] = Ratio of initial inhibitor concentration to initial Plasmin concentration; summary of the method: as §4
[17] = Ratio of initial inhibitor concentration to initial trypsin concentration; summary of the method: as §4
[18] = biological target: Tissue-type plasminogen activator (Homo sapiens) (UniProt P00750); assay: Maximum percent inhibition by the compound was determined against Tissue plasminogen activator (19.4 nM); summary of the method: as §2
[19] = biological target: T3, Urokinase-type plasminogen activator (Homo sapiens, UniProt P00749); assay: Acylation rate constant against urokinase
[20] = biological target: Tissue-type plasminogen activator (Homo sapiens) (UniProt P00750); assay: Time to reach maximum percent inhibition by the compound was determined against Tissue plasminogen activator (19.4 nM); format: functional
Summary of the method: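 Tissue plasminogen activator was exposed to excess lactone (10% final DMSO). Over 2 h, aliquots were diluted into Spectrozyme t-PA (0.2 mM) in Tris-imidazole, I 0.3, pH 8.4. Hydrolysis at 405 nm gave residual activity relative to an enzyme-only control. The time (min) to reach maximal percent inhibition was recorded.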

[21] = Ratio of initial inhibitor concentration to initial Chymotrypsinogen concentration; summary of the method: as §4
[22] = biological target: T1, Serine protease 1 (Bos taurus); assay: Maximum percent inhibition by the compound was determined against trypsin (14.6 nM); summary of the method: as §2
[23] = biological target: Chymotrypsinogen A (Bos taurus) (UniProt P00766); assay: Time for which maximum percent inhibition by the compound was determined against alpha-chymotrypsin (17 nM); format: functional; summary of the method: as §2
[24] = biological target: Plasminogen (Homo sapiens) (UniProt P00747); assay: Time to reach maximum percent inhibition by the compound was determined against plasmin(625 nM); format: functional
Summary of the method: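 Plasmin plus excess lactone (10% final DMSO) was sampled over 2 h into Ts-Gly-Pro-Lys-pNA (157.4 μM) in 0.05 M phosphate, pH 7.8. The slope at 404 nm, relative to an enzyme-only control, gave residual activity. Minutes needed to reach maximal inhibition were reported.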

[25] = biological target: T3, Urokinase-type plasminogen activator
[26] = biological target: Plasminogen (Homo sapiens) (UniProt P00747); assay: Percent activity regained after N2H4 treatment for plasmin(625 nM); format: functional
[27] = Ratio of initial inhibitor concentration to initial HNE concentration; summary of the method: as §4
[28] = biological target: Plasminogen (Homo sapiens) (UniProt P00747); assay: Maximum percent inhibition by the compound was determined against plasmin(625 nM); summary of the method: as §2
[29] = biological target: T3, Urokinase-type plasminogen activator; assay: Percent activity regained after N2H4 treatment for Urokinase-type plasminogen activator (300 nM); format: functional
[30] = Ratio of initial inhibitor concentration to initial t-PA concentration; summary of the method: as §4
[31] = biological target: Prothrombin (Homo sapiens) (UniProt P00734); assay: Substrate binding constant against thrombin; summary of the method: as §1
[32] = biological target: Chymotrypsinogen A (Bos taurus) (UniProt P00766); assay: Substrate binding constant against Chymotrypsinogen; summary of the method: as §1
[33] = biological target: Prothrombin (Homo sapiens) (UniProt P00734); assay: Second order rate constant against thrombin; summary of the method: as §1
[34] = biological target: Chymotrypsinogen A (Bos taurus) (UniProt P00766); assay: Acylation rate constant against Chymotrypsinogen; summary of the method: as §1
[35] = biological target: Chymotrypsinogen A (Bos taurus) (UniProt P00766); assay: Second order rate constant against Chymotrypsinogen; summary of the method: as §1
[36] = biological target: Chymotrypsinogen A (Bos taurus) (UniProt P00766); assay: Percent activity regained after N2H4 treatment for alpha-chymotrypsin (17 nM); format: functional
[37] = Ratio of initial inhibitor concentration to initial urokinase concentration; summary of the method: as §4
[38] = biological target: Chymotrypsinogen A (Bos taurus) (UniProt P00766); assay: Maximum percent inhibition persists was determined against Chymotrypsinogen (17 nM); summary of the method: as §2
[39] = biological target: Prothrombin (Homo sapiens) (UniProt P00734); assay: Time for which maximum percent inhibition persists was determined against thrombin (1.93 nM); * =no enzyme activity was recovered over 2 h; format: functional; summary of the method: as §2
[40] = biological target: T3, Urokinase-type plasminogen activator; remark: listed apart in the source
[41] = biological target: Plasminogen (Homo sapiens) (UniProt P00747); assay: Time for which maximum percent inhibition persists was determined against plasmin(625 nM); * =no enzyme activity was recovered over 2 h; format: functional; summary of the method: as §2
[42] = biological target: Tissue-type plasminogen activator (Homo sapiens) (UniProt P00750); assay: Time for which maximum percent inhibition persists was determined against Tissue plasminogen activator (19.4 nM); * =no enzyme activity was recovered over 2 h; format: functional; summary of the method: as §2
[43] = biological target: Tissue-type plasminogen activator (Homo sapiens) (UniProt P00750); assay: Percent activity regained after N2H4 treatment for Tissue plasminogen activator 19.4 nM); format: functional

Tissue-type plasminogen activator (Homo sapiens), sequence (P00750 36-562 limits assumed): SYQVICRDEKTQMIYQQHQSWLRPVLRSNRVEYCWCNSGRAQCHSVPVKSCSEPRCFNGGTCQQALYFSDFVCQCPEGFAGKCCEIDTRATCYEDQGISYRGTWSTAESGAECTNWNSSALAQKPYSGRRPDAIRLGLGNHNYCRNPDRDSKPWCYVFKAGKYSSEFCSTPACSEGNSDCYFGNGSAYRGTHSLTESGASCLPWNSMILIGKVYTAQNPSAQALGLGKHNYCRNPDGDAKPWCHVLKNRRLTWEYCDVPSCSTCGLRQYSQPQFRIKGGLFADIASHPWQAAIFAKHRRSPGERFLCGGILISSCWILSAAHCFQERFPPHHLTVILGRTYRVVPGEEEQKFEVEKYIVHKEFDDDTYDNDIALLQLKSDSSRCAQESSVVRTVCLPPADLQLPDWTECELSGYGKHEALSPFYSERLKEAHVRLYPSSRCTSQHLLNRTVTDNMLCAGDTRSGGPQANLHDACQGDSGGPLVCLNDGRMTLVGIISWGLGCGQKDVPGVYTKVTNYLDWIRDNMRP
Plasminogen (Homo sapiens), sequence (P00747 97-580 limits assumed): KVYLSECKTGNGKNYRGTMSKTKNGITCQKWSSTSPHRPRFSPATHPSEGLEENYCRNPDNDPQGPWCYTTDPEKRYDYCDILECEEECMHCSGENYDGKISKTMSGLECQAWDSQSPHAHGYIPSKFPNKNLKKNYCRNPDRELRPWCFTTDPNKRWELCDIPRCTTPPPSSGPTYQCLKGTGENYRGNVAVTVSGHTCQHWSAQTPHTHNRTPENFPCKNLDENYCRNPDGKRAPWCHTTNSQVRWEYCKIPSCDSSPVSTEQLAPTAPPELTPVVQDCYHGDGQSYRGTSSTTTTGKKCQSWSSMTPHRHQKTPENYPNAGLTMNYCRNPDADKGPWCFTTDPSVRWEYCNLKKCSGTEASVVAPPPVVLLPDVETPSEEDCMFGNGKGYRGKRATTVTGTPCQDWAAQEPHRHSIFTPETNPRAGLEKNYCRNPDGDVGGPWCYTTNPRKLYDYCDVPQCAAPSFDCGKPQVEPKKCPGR
Plasminogen (Homo sapiens), sequence (P00747 581-810 limits assumed): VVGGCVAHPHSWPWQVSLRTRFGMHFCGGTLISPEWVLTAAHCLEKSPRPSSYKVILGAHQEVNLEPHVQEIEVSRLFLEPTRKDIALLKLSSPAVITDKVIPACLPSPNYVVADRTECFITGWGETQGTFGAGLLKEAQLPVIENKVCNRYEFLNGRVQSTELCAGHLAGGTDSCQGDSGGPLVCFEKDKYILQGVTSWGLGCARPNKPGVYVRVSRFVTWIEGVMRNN

Ka [1]: 12.9 min⁻¹
TIME [2]: No enzyme activity
TIME [3]: 0 h
Ks [4]: 0.03 µM
Ratio [5]: 518 Io/Eo
TIME [6]: 0 h
inhibition [7]: 38%
TIME [8]: 0 h
Rate [9]: 453 ka/Ks
TIME [10]: 0.5 h
TIME [11]: 1.5 h
Ka [12]: 13.6 min⁻¹
inhibition [13]: 93%
Ks [14]: 0.67 µM
Activity [15]: 85%
Ratio [16]: 16 Io/Eo
Ratio [17]: 86 Io/Eo
inhibition [18]: 48%
Ka [19]: 18.6 min⁻¹
TIME [20]: 0.25 h
Ratio [21]: 118 Io/Eo
inhibition [22]: 80%
TIME [23]: 0.25 h
TIME [24]: 0 h
Ks [25]: 0.16 µM
Activity [26]: 14%
Ratio [27]: 36 Io/Eo
inhibition [28]: 95%
Activity [29]: 0%
Ratio [30]: 100 Io/Eo
Ks [31]: 0.93 µM
Ks [32]: 2.4 µM
Rate [33]: 14 ka/Ks
Ka [34]: 7.22 min⁻¹
Rate [35]: 3 ka/Ks
Activity [36]: 32%
Ratio [37]: 50 Io/Eo
inhibition [38]: 78%
TIME [39]: No enzyme activity
Rate [40]: 117 ka/Ks
TIME [41]: No enzyme activity
TIME [42]: No enzyme activity
Activity [43]: 0%
Compound: N=C(N)Nc1ccc(C2CC/C(=C\I)OC2=O)cc1 (stereo not drawn)
